What is called Ki is the equilibrium dissociation constant of an inhibitor or competing ligand from its target. Read a high Ki as lower affinity. By solubility is commonly meant the concentration that dissolves in the medium under given conditions. The low end stands for little dissolved substance, the high end for much dissolved substance. By Papp A→B is commonly meant how fast a substance crosses the layer from the apical side. As a reminder, the half-life is the time needed for the level to fall by half in the phase considered. One may read the EC50 as the concentration that produces a half-maximal response. A higher EC50 goes with a less potent agent. The term Papp denotes the rate of passage across a membrane or cell layer, normalised by area and donor concentration.

Series [1] concerns the target Hepatitis C virus serine protease, NS3/NS4A (Hepatitis C virus, UniProt A3EZI9+D2K2A8). In words: (§1) Inhibition of HCV genotype 1a NS3/4A protease using Ac-DED(Edans)EEAbu-psi[COO]ASK(Dabcyl)-NH2 as substrate by FRET assay. Also noted: species or system Hepatitis C virus subtype 1a. The method, boiled down:
(§2)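 Full-length NS3/4A (protease–helicase/NTPase, genotype 1a) measured by FRET. Buffer: 50 mM HEPES pH 7.5, 10 mM DTT, 40% glycerol, 0.1% n-octyl-β-D-glucoside, 3.3% DMSO. Ki values derived.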

The nature of series [2]: Solubility of the compound in PBS after 2 hrs by LC-MS/MS analysis. The format is physicochemical. The method, boiled down:
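DMSO stock (10 mM) added to PBS to 1% final DMSO, rotated in glass vials 2 h at 37 °C. Centrifuged 10,000g for 30 min, then supernatant quantified by LC–MS/MS. Upper detection limit 100 µM.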

A short description of series [3]: Apparent permeability from apical to basolateral side in human Caco2 cells. Conditions: Caco-2. The format is ADME, cell-based. The method, boiled down:
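Caco-2 monolayers on polycarbonate filter inserts, cells kept in 90% air/10% CO2. Compound diluted from 10 mM DMSO stock to 10 µM (final DMSO 0.1%) in FASSIF pH 7.4 on apical donor side. Receiver is HBSS pH 7.4 with 1% (w/v) BSA. Run at 37 °C with 500 rpm stirring. Receiver sampled at 15, 30 and 60 min, donor sampled at 60 min for mass balance. Membrane integrity checked afterwards, LC/MS/MS read-out, at least triplicates.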
In general terms: Passage across Caco-2 layers is used to estimate intestinal permeability.

A short description of series [4]: Intrinsic clearance in human liver microsomes preincubated for 5 mins by LC/MS/MS analysis. The format is ADME. Conditions: liver microsomes. The method, boiled down: (§3)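 Compound at 1 µM preincubated 5 min at 37 °C with pooled human liver microsomes (0.5 mg/mL) in 0.1 M potassium phosphate pH 7.4. Reaction started with NADPH (1 mM final) and stopped at 0, 5, 15 and 40 min with ice-cold acetonitrile containing internal standard. LC/MS/MS read-out. ln(% remaining) regressed linearly on time; t1/2 and Clint derived assuming first-order kinetics. Dextromethorphan (3 µM) and midazolam (5 µM) served as CYP2D6/CYP3A4 controls.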

The nature of series [5]: Half life in human liver microsomes preincubated for 5 mins by LC/MS/MS analysis. The format is ADME. Conditions: liver microsomes. The method, boiled down:
as §3
For orientation: Microsomes from liver hold many membrane-bound enzymes, among them those of drug oxidation.

Series [6] deals with Hepatitis C virus. In words: Antiviral activity against HCV genotype 1b infected in human Huh-7 cells by firefly luciferase assay. The format is functional, cell-based, Hepacivirus hominis. The method, boiled down:
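Huh-7 cells carrying a subgenomic HCV genotype 1b replicon with firefly luciferase reporter; EC50 derived from luciferase signal.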

For series [7], the system named is Hepatitis C virus. The series is described as follows: Antiviral activity against HCV genotype 1a. The format is functional, Hepacivirus hominis. Conditions: subtype 1a.
For series [8], the target named is Hepatitis C virus serine protease, NS3/NS4A (Hepatitis C virus, UniProt D2K2A8+A3EZI9). The series is described as §1. Also noted: species or system Hepatitis C virus subtype 1a. The method, boiled down:
as §2

≈ marks a conversion by molar mass, not a printed value. Some results are limits rather than exact numbers.

Hepatitis C virus serine protease, NS3/NS4A (Hepatitis C virus, UniProt A3EZI9+D2K2A8), sequence (D2K2A8 whole entry): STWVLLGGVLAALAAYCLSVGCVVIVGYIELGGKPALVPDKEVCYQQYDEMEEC
Hepatitis C virus serine protease, NS3/NS4A (Hepatitis C virus, UniProt A3EZI9+D2K2A8), sequence (A3EZI9 whole entry): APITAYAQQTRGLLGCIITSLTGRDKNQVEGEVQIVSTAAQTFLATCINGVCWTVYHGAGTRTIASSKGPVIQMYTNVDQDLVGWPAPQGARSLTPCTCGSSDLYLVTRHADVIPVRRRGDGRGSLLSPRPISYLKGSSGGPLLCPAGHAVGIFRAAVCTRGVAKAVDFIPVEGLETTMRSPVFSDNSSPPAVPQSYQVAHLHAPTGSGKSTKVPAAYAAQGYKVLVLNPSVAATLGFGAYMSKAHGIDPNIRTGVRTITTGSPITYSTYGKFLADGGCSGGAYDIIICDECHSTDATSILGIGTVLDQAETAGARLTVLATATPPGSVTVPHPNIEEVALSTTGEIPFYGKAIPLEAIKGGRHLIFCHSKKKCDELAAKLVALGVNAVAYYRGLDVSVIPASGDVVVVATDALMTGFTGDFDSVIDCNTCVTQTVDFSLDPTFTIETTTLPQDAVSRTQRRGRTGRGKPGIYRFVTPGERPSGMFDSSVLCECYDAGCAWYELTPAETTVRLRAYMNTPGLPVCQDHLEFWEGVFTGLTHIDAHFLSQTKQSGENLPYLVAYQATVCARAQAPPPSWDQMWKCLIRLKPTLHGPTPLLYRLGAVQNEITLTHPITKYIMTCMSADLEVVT
Hepatitis C virus serine protease, NS3/NS4A (Hepatitis C virus, UniProt D2K2A8+A3EZI9), sequence (D2K2A8 whole entry): as the sequence (D2K2A8 whole entry) above
Hepatitis C virus serine protease, NS3/NS4A (Hepatitis C virus, UniProt D2K2A8+A3EZI9), sequence (A3EZI9 whole entry): as the sequence (A3EZI9 whole entry) above

The compound `C=CCCCS(=O)(=O)NC(=O)[C@H](CCC)NC(=O)[C@@H](NC(=O)[C@@H](NC(=O)OC(C)(C)C)C(C)(C)C)c1ccc(Oc2cc(-c3ccccc3)nc3cc(OC)ccc23)c(C=C)c1` registered a Ki in series [1] of 63 nM.
On the same count and under the same terms, under `C=CCCCS(=O)(=O)NC(=O)[C@H](CCC)NC(=O)[C@@H]1C[C@@H](Oc2cc(-c3ccccc3)nc3cc(OC)ccc23)CN1C(=O)[C@@H](NC(=O)OC(C)(C)C)C(C)(C)C` stands 300 nM; under `COc1ccc2c(O[C@@H]3C[C@@H](C(=O)Nc4ccccc4C(=O)NS(=O)(=O)c4ccccc4)N(C(=O)[C@@H](NC(=O)OC(C)(C)C)C(C)(C)C)C3)cc(-c3ccccc3)nc2c1`, 830 nM; under `COc1ccc2c(O[C@@H]3C[C@H]4C(=O)N[C@]5(C(=O)O)C[C@H]5/C=C\CCCCC[C@H](NC(=O)OC5CCCC5)C(=O)N4C3)cc(-c3csc(NC(C)C)n3)nc2c1`, 0.3 nM.
In turn, `C=CCCCS(=O)(=O)NC(=O)c1ccccc1NC(=O)[C@@H](NC(=O)[C@@H](NC(=O)OC(C)(C)C)C(C)(C)C)c1ccc(Oc2cc(OC)nc(-c3ccccc3)n2)c(C=C)c1` displayed a Ki in series [1] of 26 nM. Moreover, the solubility at 2 h in series [2] came to 66 µM (≈ 55.5 µg/mL). Further, the Papp A→B in series [3] was found to be 1.7 ×10⁻⁶ cm/s. Also, the microsomal CLint in series [4] came to 17 µL/min/mg. Moreover, the half-life in series [5] was 83 min. The same compound displayed an EC50 with Hepatitis C virus [6] of over 10000 nM.
Turning to `C=CCCCS(=O)(=O)NC(=O)c1ccccc1NC(=O)[C@H](NC(=O)[C@@H](NC(=O)OC(C)(C)C)C(C)(C)C)c1ccc(Oc2cc(OC)nc(-c3ccccc3)n2)c(C=C)c1`, the Ki in series [1] stood at 33 nM. Also, the EC50 in the series with Hepatitis C virus [6] was over 10000 nM.
Compound `C=CCCCS(=O)(=O)NC(=O)c1ccccc1NC(=O)[C@@H](NC(=O)OC(C)(C)C)c1ccc(Oc2cc(OC)nc(-c3ccccc3)n2)c(C=C)c1` returned a Ki in series [1] of 190 nM. This compound also displayed a solubility at 2 h in series [2] of 101 µM (≈ 73.5 µg/mL). Besides, the Papp A→B in series [3] is 1 ×10⁻⁶ cm/s.
As for `CCC[C@H](NC(=O)C1[C@H]2CCC[C@H]2CN1C(=O)[C@@H](NC(=O)[C@@H](NC(=O)c1cnccn1)C1CCCCC1)C(C)(C)C)C(=O)C(=O)NC1CC1` (stereo partly drawn), the Ki in series [1] was 40 nM. Moreover, in the series on Hepatitis C virus [7], the EC50 is 350 nM.
On to `COc1ccc2c(Oc3ccc([C@H](NC(=O)[C@@H](NC(=O)OC(C)(C)C)C(C)(C)C)C(=O)Nc4ccccc4C(=O)NS(=O)(=O)c4ccccc4)cc3)cc(-c3ccccc3)nc2c1`, for which the Ki in series [1] came out at 310 nM.
The compound `C=CCCCS(=O)(=O)NC(=O)c1ccccc1NC(=O)[C@@H](NC(=O)OC(C)(C)C)c1ccc(Oc2cc(C=C)nc(-c3ccccc3)n2)cc1` registered an inhibitory constant (Ki) in series [1] of 220 nM.
`C=CCCCS(=O)(=O)NC(=O)c1ccccc1NC(=O)[C@@H](NC(=O)OC(C)(C)C)c1ccc(Oc2cc(OC)nc(-c3ccccc3)n2)cc1`: in series [1], the Ki was found to be 600 nM. Moreover, the solubility at 2 h in series [2] was found to be 93 µM (≈ 65.3 µg/mL). The Papp A→B in series [3] turned out to be 4 ×10⁻⁶ cm/s. In series [4], the microsomal CLint was found to be 86 µL/min/mg. Further, in series [5], the half-life was found to be 16 min.
As for `C=CCCS(=O)(=O)NC(=O)c1ccccc1NC(=O)[C@@H](NC(=O)OC(C)(C)C)c1ccc(Oc2cc(OC)nc(-c3ccccc3)n2)c(C=C)c1`, the affinity in series [1], expressed as Ki, was 370 nM.
On the same count and under the same terms, under `C=CCCCS(=O)(=O)NC(=O)c1ccccc1NC(=O)[C@@H](NC(=O)[C@@H](NC(=O)OCCC=C)C(C)(C)C)c1ccc(Oc2cc(C=C)nc(-c3ccccc3)n2)cc1` stands 110 nM.
As to `C=CCCCCC[C@H](NC(=O)OC(C)(C)C)C(=O)N[C@H](C(=O)Nc1ccccc1C(=O)NS(=O)(=O)CCCC=C)c1ccc(Oc2cc(OC)nc(-c3ccccc3)n2)cc1`, in series [1], the Ki amounted to 230 nM. In addition, the concentration in solution in series [2] (solubility at 2 h) came to 91 µM (≈ 77.8 µg/mL). Further, the Papp A→B in series [3] amounted to 0.22 ×10⁻⁶ cm/s. For the same compound, the microsomal CLint in series [4] came to 60 µL/min/mg. The half-life in series [5] turned out to be 23 min.
Compound `C=CCCCS(=O)(=O)NC(=O)c1ccccc1NC(=O)[C@@H](NC(=O)[C@@H](NC(=O)OC(C)(C)C)C(C)(C)C)c1ccc(Oc2cc(OC)nc(-c3ccccc3)n2)cc1` came in with a Ki in series [1] of 95 nM. The compound further gave a solubility at 2 h in series [2] of 33 µM (≈ 26.9 µg/mL). For the same compound, the Papp A→B in series [3] came to 0.22 ×10⁻⁶ cm/s. Besides, in series [4], the microsomal CLint was found to be 64 µL/min/mg. The compound further came in with a half-life in series [5] of 22 min.
The compound `CCC[C@@H]1NC(=O)[C@@H](NC(=O)[C@@H](NC(=O)OC(C)(C)C)C(C)(C)C)c2ccc(cc2)Oc2cc(nc(-c3ccccc3)n2)/C=C/CCCS(=O)(=O)NC1=O` gave a Ki in series [1] of 2400 nM.
Still for that read-out and setting: the result for `CC(C)(C)OC(=O)N[C@H](C(=O)N[C@@H]1C(=O)Nc2ccccc2C(=O)NS(=O)(=O)CCC/C=C/c2cc(nc(-c3ccccc3)n2)Oc2ccc1cc2)C(C)(C)C` reads 660 nM; that for `COc1cc(Oc2ccc3cc2/C=C/CCS(=O)(=O)NC(=O)c2ccccc2NC(=O)[C@H]3NC(=O)OC(C)(C)C)nc(-c2ccccc2)n1`, 1300 nM; that for `COc1cc(Oc2ccc3cc2/C=C/CCS(=O)(=O)NC(=O)c2ccccc2NC(=O)[C@H]3NC(=O)[C@@H](NC(=O)OC(C)(C)C)C(C)(C)C)nc(-c2ccccc2)n1`, 630 nM.
Still for that read-out and setting: under `COc1cc(Oc2ccc(C3NC(=O)[C@H](NC(=O)OC(C)(C)C)CCCCC/C=C/CCS(=O)(=O)NC(=O)c4ccccc4NC3=O)cc2)nc(-c2ccccc2)n1` (stereo partly drawn) stands 220 nM; under `COc1cc(Oc2ccc(C3NC(=O)[C@H](NC(=O)OC(C)(C)C)CCCCCCCCCS(=O)(=O)NC(=O)c4ccccc4NC3=O)cc2)nc(-c2ccccc2)n1` (stereo partly drawn), 130 nM.
Same read-out and setting: the result for `C=CCCCS(=O)(=O)NC(=O)c1ccccc1NC(=O)[C@H]1NC(=O)[C@H](C(C)(C)C)NC(=O)OCC/C=C/c2cc(nc(-c3ccccc3)n2)Oc2ccc1cc2` reads 390 nM.
The compound `C=CCCCS(=O)(=O)NC(=O)[C@H](CCC)NC(=O)[C@H]1NC(=O)[C@H](C(C)(C)C)NC(=O)OCC/C=C/c2cc(nc(-c3ccccc3)n2)Oc2ccc1cc2` yielded a Ki in series [1] of 1570 nM.
With `C=CCCCS(=O)(=O)NC(=O)c1ccccc1NC(=O)[C@@H](NC(=O)[C@@H](NC(=O)OC(C)(C)C)C(C)(C)C)c1ccc(Oc2cc(-c3ccccc3)nc3cc(OC)ccc23)c(C=C)c1`, in the series with Hepatitis C virus [6], the EC50 stood at 5400 nM.
The same measure, in the same setting: under `C=CCCCS(=O)(=O)NC(=O)c1ccccc1NC(=O)[C@H](NC(=O)[C@@H](NC(=O)OC(C)(C)C)C(C)(C)C)c1ccc(Oc2cc(-c3ccccc3)nc3cc(OC)ccc23)c(C=C)c1` stands 5400 nM.
In series [1], `CC[C@@H]1C[C@]1(NC(=O)[C@@H]1C[C@@H]2CN1C(=O)[C@H](C(C)(C)C)NC(=O)OCC(C)(C)CCCCc1cccc3c1CN(C3)C(=O)O2)C(=O)NS(=O)(=O)C1CC1` returned a Ki of 0.05 nM. In addition, in the series on Hepatitis C virus [7], the EC50 is 5 nM.
Regarding `COc1ccc2c(O[C@@H]3C[C@H]4C(=O)N[C@]5(C(=O)NS(=O)(=O)C6CC6)C[C@H]5/C=C\CCCCN(C)C(=O)[C@@H]4C3)cc(-c3nc(C(C)C)cs3)nc2c1C`, the Ki in series [1] worked out at 0.36 nM. The EC50 in the series on Hepatitis C virus [7] was 7.8 nM.
In the case of `COc1cc(Oc2ccc(C3NC(=O)[C@H](NC(=O)OC(C)(C)C)CCCCCCCCCCS(=O)(=O)NC(=O)c4ccccc4NC3=O)cc2)nc(-c2ccccc2)n1` (single isomer, unassigned; diastereomer 2), affinity in series [1] was put at a Ki of 110 nM.
`COc1cc(Oc2ccc(C3NC(=O)[C@H](NC(=O)OC(C)(C)C)CCCCC/C=C/CCCS(=O)(=O)NC(=O)c4ccccc4NC3=O)cc2)nc(-c2ccccc2)n1` (stereo in doubt; 29L) showed a Ki in series [1] of 110 nM. The amount in solution in series [2] (solubility at 2 h) came to 51 µM (≈ 42.2 µg/mL). In addition, the Papp in series [3] is 0.35 ×10⁻⁶ cm/s. The microsomal CLint in series [4] is 87 µL/min/mg. In series [5], this compound had a half-life of 16 min.
Take `COc1cc(Oc2ccc(C3NC(=O)[C@H](NC(=O)OC(C)(C)C)CCCCCCCCCCS(=O)(=O)NC(=O)c4ccccc4NC3=O)cc2)nc(-c2ccccc2)n1` (stereo in doubt; 31L): the affinity in series [8], expressed as Ki, was 110 nM.
In the case of `CC(C)(C)NC(=O)N[C@H](C(=O)N1C[C@H]2[C@@H]([C@H]1C(=O)NC(CC1CCC1)C(=O)C(N)=O)C2(C)C)C(C)(C)C` (stereo partly drawn) [BOCEPREVIR], the Ki in series [1] is 14 nM.

These data come from ChEMBL document CHEMBL3352136, “Vinylated linear P2 pyrimidinyloxyphenylglycine based inhibitors of the HCV NS3/4A protease and corresponding macrocycles” (Bioorg Med Chem, 2014).
